FAK inh – FAK (human) kinase inhibition | Q05397 | biochemical FAK kinase activity assay | inhibition, %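 (tested at 7 µM)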 | actives 0.84% (n = 97,000) | AID 727; in the data active = inhibition above about 19%
Target sequence (Q05397 whole entry, looked up): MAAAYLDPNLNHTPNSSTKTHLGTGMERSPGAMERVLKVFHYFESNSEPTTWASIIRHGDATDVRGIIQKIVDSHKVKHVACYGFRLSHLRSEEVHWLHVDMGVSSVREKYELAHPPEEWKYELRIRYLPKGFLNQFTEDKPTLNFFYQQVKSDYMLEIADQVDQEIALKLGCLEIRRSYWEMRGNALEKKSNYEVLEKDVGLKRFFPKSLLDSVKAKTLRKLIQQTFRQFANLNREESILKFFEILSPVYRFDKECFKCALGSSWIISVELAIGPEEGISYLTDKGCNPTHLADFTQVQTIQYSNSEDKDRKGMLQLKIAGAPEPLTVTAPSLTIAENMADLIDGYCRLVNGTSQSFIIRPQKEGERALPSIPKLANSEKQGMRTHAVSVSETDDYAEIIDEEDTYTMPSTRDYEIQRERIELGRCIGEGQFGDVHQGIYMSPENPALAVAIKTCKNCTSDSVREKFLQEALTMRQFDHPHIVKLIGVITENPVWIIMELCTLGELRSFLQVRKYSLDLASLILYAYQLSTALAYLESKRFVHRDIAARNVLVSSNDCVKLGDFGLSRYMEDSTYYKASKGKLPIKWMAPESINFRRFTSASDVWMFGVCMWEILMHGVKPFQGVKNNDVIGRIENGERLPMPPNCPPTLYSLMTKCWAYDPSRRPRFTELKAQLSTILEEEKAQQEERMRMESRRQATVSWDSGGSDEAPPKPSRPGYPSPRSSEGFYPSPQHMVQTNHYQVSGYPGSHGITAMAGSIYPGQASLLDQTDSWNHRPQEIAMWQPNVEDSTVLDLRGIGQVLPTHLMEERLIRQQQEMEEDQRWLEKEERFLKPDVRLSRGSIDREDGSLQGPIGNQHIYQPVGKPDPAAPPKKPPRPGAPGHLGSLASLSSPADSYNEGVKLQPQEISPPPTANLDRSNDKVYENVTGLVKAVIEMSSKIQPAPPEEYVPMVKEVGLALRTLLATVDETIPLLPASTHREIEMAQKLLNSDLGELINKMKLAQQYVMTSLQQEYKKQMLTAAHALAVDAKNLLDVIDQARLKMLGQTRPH
LYP inh 2 – inhibitors of human LYP (PTPN22) phosphatase; AID 640; inhibition, % at 2 µM; Q9Y2R2; actives 0.21% (n = 96,000); recombinant LYP catalytic domain, DiFMUP fluorescence;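 active = inhibition at 2 µM at or above a set limit, the screen mean plus 3 SD, cut at about 24% in these data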
HIV Rev-RRE inh – disrupts HIV-1 Rev binding to RRE RNA; P05866; Rev peptide-RRE RNA binding, FRET; inhibition, % at 8 µM; actives 0.79% (n = 97,000);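 active = inhibition above the screen-wide mean plus 3 SD, cut at about 35% in these data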
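Assay system: labelled RRE RNA duplex and labelled Rev peptide / Medium: HEPES pH 7.5 salt buffer with EDTA / Reagent: labelled Rev peptide / Schedule: 5 + 15 min at 25 °C / Signal: FRET, excitation 480 nm, emission 540 nm donor and 671 nm acceptor / Benchmarks: DMSO and neomycin B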
PTPN22 act – increases human PTPN22 phosphatase activity | AID 697 | actives 0.11% (n = 96,000) | activation, % at 2 µM | Q9Y2R2 | recombinant LYP, DiFMUP fluorescence; 0 = plate median, 100 = signal doubled;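 active = activation at 2 µM above a set limit, the mean plus 5 SD, cut at about 37% in these data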
EphB4 antag – antagonists of human EphB4-ephrin-B2 interaction | P54760 | EphB4 LBD / TNYL-RAW-Alexa532 peptide, fluorescence polarization | inhibition, % at 7 µM | actives 0.15% (n = 97,000) | AID 720;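 active = inhibition above the screen-wide mean inhibition plus 3 SD, cut at about 15% in these data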
A number is an active result; 0 = inactive; - = not tested or not shown; [ ] = remark or other dose. Compounds with a hit are over-represented: about 1.9% of the library has one in this group of screens.

SMILES	FAK inh	LYP inh 2	HIV Rev-RRE inh	PTPN22 act	EphB4 antag
COc1ccc2nc(SCC(=O)N3CCN(c4ccccc4F)CC3)c(C#N)cc2c1	0	0	0	0	0
Cn1c(=O)c2c(nc(NCCO)n2C)n(C)c1=O	0	0	0	0	0
COc1ccc(C2C=C(c3ccccc3)Nc3nc(CCCO)nn32)cc1 (configuration not stated)	0	0	40	0	0
COc1ccc(Br)cc1C(=O)Nc1cccc(-c2nnc(-c3ccco3)o2)c1	66	0	0	0	0
CCn1c(O)c(/C=C2\C=Nc3ccccc32)sc1=Nc1ccc(C)cc1	0	0	0	0	0
CCCCc1ccc(CC2S/C(=C(\C#N)C(=O)N3CCOCC3)N(c3ccccc3)C2=O)cc1 (configuration not stated)	0	0	0	0	0
CCOC(=O)N1CCN(Cc2nc(N)nc(Nc3ccc(Oc4ccccc4)cc3)n2)CC1	0	0	0	0	0
Cc1cc(/C=C2/SC(=S)N(c3cccc(Cl)c3)C2=O)c(C)n1-c1cccnc1	0	0	39	0	0
O=C(N1CCOCC1)N1CCC(n2nnc3cc(F)ccc32)CC1	0	0	40	0	0
CC(C)Cc1nnc(NC(=O)CSc2nc(=O)cc(N)n2-c2ccccc2)s1	0	0	0	0	0
c1coc(-c2nc3c4c5c(sc4ncn3n2)CCCC5)c1	0	0	0	0	0
O=C(c1ccc(COc2ccccc2Cl)o1)N1CCN(Cc2ccc3c(c2)OCO3)CC1	0	0	0	0	18
CCCN1C(=O)C(O)(CC(=O)c2ccc3c(c2)OCCO3)c2ccccc21 (configuration not stated)	0	0	0	0	0
CCc1ccc(/C=C/C(=O)c2cc(Br)ccc(=O)c2O)cc1	0	0	0	0	0
Nc1cc(N)c(OCC(F)(F)F)cc1OCC(F)(F)F	0	0	68	0	0
CSc1nc(SCC(=O)NCc2ccco2)c2c3c(sc2n1)CN(C)CC3	22	0	0	0	0
CCCCN1C(=O)C2(NNc3ccccc3O2)c2ccccc21 (configuration not stated)	0	0	73	0	0
CCCn1nnc(NC(=O)c2cccc(OCc3ccccc3)c2)n1	0	0	0	0	0
Cc1cc(-c2c(C)[nH]n(-c3ccc(Cl)cc3)c2=O)n[nH]1	0	82	0	0	0
O=C(CN(C1CCCCC1)C1CCCCC1)N1CCc2ccccc2C1	0	0	0	0	0
CCCc1[nH]c(=O)c(C#N)c2c1CCCC2	0	0	0	0	0
COc1ccc(C(=O)c2ccc(N3CCN(C(=O)c4ccc(F)cc4)CC3)c(F)c2)cc1Br	0	0	0	0	0
CN1CCC2(CC1)C1CN(C)CC=C1C(C#N)=C(N)C2(C#N)C#N (configuration not stated)	0	0	74	0	0
O=C1NC(=S)N/C1=C/c1cccc([N+](=O)[O-])c1O	0	0	69	0	0
CN(C)c1ccc(/C=C/c2ccncc2)cc1	0	0	72	0	0
SMILES	FAK inh	LYP inh 2	HIV Rev-RRE inh	PTPN22 act	EphB4 antag
C=CCN1C(=O)C2(NNc3ccccc3O2)c2ccccc21 (configuration not stated)	0	0	69	0	0
Cc1ccc(S(=O)(=O)c2c(N)n(NC(=O)c3ccco3)c3nc4ccccc4nc23)cc1	0	0	0	0	0
N#C/C(=C/c1ccc(N2CCCC2)c([N+](=O)[O-])c1)c1nc2ccccc2[nH]1	0	0	45	0	0
CCOC(=O)Cc1csc(NC(=O)c2csc(C)c2)n1	0	0	0	0	0
Cc1ccc(C(=O)/C=C/c2ccccc2)o1	0	0	80	0	0
CCN1CC2=C(OC(N)=C(C#N)C2c2cccs2)/C(=C/c2cccs2)C1 (configuration not stated)	0	0	42	0	0
N#CC1=C(SCC(=O)c2cc3ccccc3oc2=O)NC(=O)C(C#N)C12CCCC2 (configuration not stated)	0	0	113[fluorescence artefact?]	0	0
O=C(CCC1COc2ccccc2O1)Nc1cccnc1 (configuration not stated)	0	0	0	0	0
Cc1cc(Cl)cc(Br)c1OCCCCn1cncn1	0	0	0	0	0
Cc1ccc(-n2nnc3c(=O)n(Cc4cc(C)ccc4C)cnc32)cc1	22	0	0	0	0
C=CCCCCCCCCC(=O)NNC1=CC(=O)CC(C)(C)C1	0	0	0	0	0
CCOC(=O)CNC(=O)CSc1nc2nc(C)c(Br)cc2[nH]1	0	0	0	0	0
COc1ccc(-c2cnc(SCC(=O)Nc3nc(C(C)(C)C)cs3)n2Cc2ccco2)cc1	0	0	0	0	0
O=C(Nc1cccnc1)C1COc2ccccc2O1 (configuration not stated)	0	0	0	0	16
Cc1cccc(OCc2nnc(NC(=O)Cc3cccs3)s2)c1	0	0	0	0	0
C=CCN1C(=O)C(O)(CC(=O)c2ccc(-n3cccc3)cc2)c2ccccc21 (configuration not stated)	0	0	0	0	0
Cc1cccc(S(=O)(=O)c2c(N)n(Cc3ccco3)c3nc4ccccc4nc23)c1	0	0	74	0	0
Cc1ccc(NC2=C(N3CCCCC3)C(=O)c3ccccc3C2=O)cc1	0	0	0	0	0
O=c1c(O)c(-c2cccs2)oc2ccc(Cl)cc12	0	0	102[fluorescence artefact?]	0	0
CCc1ccc(/C(C)=N\Nc2ccc([N+](=O)[O-])cc2)cc1	0	0	52	0	0
Cn1c(=O)c2cc(S(=O)(=O)NC(C(=O)N3CCCCCC3)c3ccccc3)ccc2n(C)c1=O (configuration not stated)	0	0	0	0	0
N#C/C(=C\c1ccc(N2CCOCC2)o1)c1nc2ccccc2[nH]1	0	0	136[fluorescence artefact?]	0	0
Nc1c(C(=O)Nc2ccccc2F)sc2nc(Cc3ccccc3)cc(C(F)(F)F)c12	0	0	82[fluorescence artefact?]	0	0
Cc1nnc2sc(-c3ccc(NC(=O)c4cccnc4)cc3)nn12	0	0	0	0	0
OCCCc1nc2n(n1)C(c1ccccc1)C=C(c1ccccc1)N2 (configuration not stated)	0	0	0	0	0
SMILES	FAK inh	LYP inh 2	HIV Rev-RRE inh	PTPN22 act	EphB4 antag
COC(=O)c1ccc(COc2ccc3c(C)c(C)c(=O)oc3c2C)o1	0	0	0	0	22
CCCCCN(C(=O)NC(=O)Nn1cnnc1)S(C)(=O)=O	0	0	0	0	0
Cc1nnc2sc(-c3ccc(NC(=O)c4ccc(-c5ccc(Cl)cc5Cl)o4)cc3)nn12	28	32	0	0	0
Cc1cccc(N=c2oc3cc(O)ccc3cc2C(N)=O)c1	0	0	47	0	0
CC1=NOC(=O)/C1=C\c1ccc(-c2cccc(Cl)c2)o1	0	0	0	0	0
CN(C)c1ccc(/C=N/N=C2/NC(=O)/C(=C/c3ccc([N+](=O)[O-])cc3)S2)cc1	0	25	0	0	0
CC(C(=O)NC1CCCc2ccccc21)N1CCN(Cc2ccc3c(c2)OCO3)CC1 (configuration not stated)	0	0	0	0	0

Screening results: PubChem, several laboratories
